In ChEMBL document CHEMBL1129316, “Inhibitors of human immunodeficiency virus type 1 protease containing 2-aminobenzyl-substituted 4-amino-3-hydroxy-5-phenylpentanoic acid: synthesis, activity, and oral bioavailability” (J Med Chem, 1996):
In brackets after ≈: the same amount, converted by molar mass.

How the values were obtained:
[1] = molecular target: Human immunodeficiency virus type 1 protease (Human immunodeficiency virus 1, UniProt Q72874); assay: Binding affinity against HIV-1 protease
Procedure, shortened: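 Recombinant HIV-1 PR expressed in E. coli JM105 and purified to homogeneity. Enzyme incubated at 37 °C in 0.1 M MES, 0.37 M NaCl, 4 mM EDTA, pH 6.25, with 280 µM chromogenic nonapeptide substrate (pNph). Initial rates taken from the absorbance decrease at 298 nm. IC50 fitted, then Ki = (IC50 − Et/2)/(1 + S/Km). Mean of two determinations; DMSO ≤5%.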

[2] = tested on: Human immunodeficiency virus 1; assay: Antiviral activity against HIV-1, IIIB, in MT-4 Cells; type: functional, organism-based; conditions: Human immunodeficiency virus 1, MT4
Procedure, shortened: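 HIV-1 strain IIIB-induced cytopathic effect in HTLV-I-transformed MT4 cells. Virus adsorbed to cells at 1 × 10⁶ cells/mL, 37 °C, 1 h. Compounds added postadsorption, final 1 × 10⁵ cells/mL. Inoculum set to kill 90% of cells in 5 days. Mock-infected and compound-only controls run. DMSO ≤0.3%, medium with 10% FBS. Viability read by MTT after 5 days. Mean of repeat determinations.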

[3] = Solubility (phosphate-buffered saline, pH =7.4); type: physicochemical; conditions: read-out: S
Procedure, shortened: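 About 1 mg of lyophilized amorphous inhibitor in 1 mL PBS (pH 7.4), vortexed 1 min and sonicated 30 min at 37 °C. Filtered, then centrifuged at 100 000 rpm for 30 min. Supernatant run on RP-C18 HPLC (10 mM NH4OAc/CH3CN 50/50, UV 210 nm) and quantified by external standard. Minimum detectable 0.1 µg/mL.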

[4] = Oral Bioavailability was measured as area-under-curve(AUC) value at dose 125 mg/kg; type: ADME, organism-based; conditions: in vivo
Procedure, shortened: (§1)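 Female Balb/c mice, fasted 24 h before and during the study, water ad libitum. Dosed by oral gavage at 125 mg/kg in a liquid formulation. Heparinized whole blood sampled at various times, methanol-extracted, cleaned on sulfobenzyl SPE, then RP-C18 HPLC with UV at 200 nm against an internal standard. Cmax taken as observed; AUC calculated. Detection limit 0.1 µM.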

[5] = Oral Bioavailability was measured as Maximal observed concentration (Cmax) value at dose 125 mg/kg; type: ADME, organism-based; parameters: dose 125 mg/kg, route oral; conditions: in vivo; procedure, shortened: as §1
MT4 [6] = assay: Antiviral Activity against HIV-1, IIIB, in MT-4 Cells; d indicates no activity at 3 uM; type: functional, cell-based, Homo sapiens
Procedure, shortened: (§2)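 MT4 cells infected with HIV-1 IIIB; virus adsorbed at 1 × 10⁶ cells/mL, 37 °C, 1 h, then plated at 1 × 10⁵ cells/mL with compound added postadsorption. Inoculum set to kill 90% of cells in 5 days. Incubated 5 days; viability of infected and mock-infected cells by MTT, read spectrophotometrically. Medium with 10% FBS; DMSO ≤0.3%. Values given as mean ± SD, n in parentheses.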

MT4 [7] = assay: Antiviral Activity against HIV-1, IIIB, in MT-4 Cells; d indicates no activity at 10 uM; type: functional, cell-based, Homo sapiens; procedure, shortened: as §2

Row | SMILES | Ki [1] [nM] | IC50 [2] [nM] | solubility [3] [µM] | AUC [4] [µM·h] | Cmax [5] [nM] | IC50 (MT4 [6]) | IC50 (MT4 [7])
1 | COc1ccc(CN[C@@H](C(=O)NC2c3ccccc3C[C@H]2O)[C@H](O)[C@H](Cc2ccccc2)NC(=O)[C@@H](NC(=O)/C=C/c2ccc(OC)cc2O)C(C)(C)C)cc1 (stereo partly specified) | 18 | 238 | – | – | – | – | –
2 | CCOc1ccc(CN[C@@H](C(=O)N[C@H]2c3ccccc3C[C@H]2O)[C@H](O)[C@H](Cc2ccccc2)NC(=O)[C@@H](NC(=O)OCc2ccccc2)C(C)(C)C)cc1 | – | 256 | < 1 | 23.9 | 4300 | – | –
3 | CC(C)(C)OC(=O)N[C@@H](Cc1ccccc1)[C@@H](O)[C@@H](NCc1ccc(OCCO)cc1)C(=O)NCc1ccccc1 | – | – | – | – | – | No activity | –
4 | COc1ccc(CN[C@@H](C(=O)NC(C(=O)NCc2nc3ccccc3[nH]2)c2ccccc2)[C@H](O)[C@H](Cc2ccccc2)NC(=O)OC(C)(C)C)cc1 (stereo partly specified) | 11 | 380 | – | – | – | – | –
5 | COc1ccc(CN[C@@H](C(=O)NC(C(=O)NCc2nc3ccccc3[nH]2)C(C)C)[C@H](O)[C@H](Cc2ccccc2)NC(=O)OC(C)(C)C)cc1 (stereo partly specified) | 7.7 | 510 | 9 (≈ 6.06 µg/mL) | 127 | 9100 | – | –
6 | COc1ccc(CN[C@@H](C(=O)N[C@H](C(=O)NCc2nc3ccccc3[nH]2)C(C)C)[C@H](O)[C@H](Cc2ccccc2)NC(=O)[C@@H](NC(=O)OCc2ccccc2)C(C)(C)C)cc1 | 3.4 | 25 | < 1 | 0.6 | 200 | – | –
7 | COc1ccc(CN[C@@H](C(=O)N[C@H]2c3ccccc3C[C@H]2O)[C@H](O)[C@H](Cc2ccccc2)NC(=O)[C@@H](NC(=O)Nc2cccc(OC)c2OC)C(C)(C)C)cc1 | 13 | 532 | – | – | – | – | –
8 | COc1ccc(CN[C@@H](C(=O)N[C@H]2c3ccccc3CC2O)[C@H](O)[C@H](Cc2ccccc2)NC(=O)[C@@H](NC(=O)OCc2ccccc2)C(C)C)cc1 (stereo partly specified) | 8.1 | 344 | 2.9 (≈ 2.06 µg/mL) | 137 | 12300 | – | –
9 | CC(C)(C)OC(=O)N[C@@H](Cc1ccccc1)[C@@H](O)[C@@H](NCc1ccccc1)C(=O)NCc1ccccc1 | – | – | < 1 | 0.8 | 400 | No activity | –
10 | CC(C)(C)[C@H](NC(=O)OCc1ccccc1)C(=O)N[C@@H](Cc1ccccc1)[C@@H](O)[C@@H](NCc1ccc(OCCO)cc1)C(=O)N[C@H]1c2ccccc2C[C@H]1O | – | 155 | 16.5 (≈ 12.4 µg/mL) | 5.9 | 2600 | – | –
11 | CC(C)(C)OC(=O)N[C@@H](Cc1ccccc1)[C@@H](O)[C@@H](NCc1ccc(OCCN2CCOCC2)cc1)C(=O)N[C@@H]1c2ccccc2C[C@H]1O | 130 | – | – | – | – | – | No activity
12 | COc1ccc(CN[C@@H](C(=O)NC2c3ccccc3C[C@H]2O)[C@H](O)[C@H](Cc2ccccc2)NC(=O)[C@@H](NC(=O)CSc2nnn(C)n2)C(C)(C)C)cc1 (stereo partly specified) | 12 | 180 | 78 (≈ 58.1 µg/mL) | 7.4 | 2800 | – | –
13 | CCOc1ccc(CN[C@@H](C(=O)N[C@@H]2c3ccccc3C[C@H]2O)[C@H](O)[C@H](Cc2ccccc2)NC(=O)OC(C)(C)C)cc1 | 92 | – | – | – | – | – | No activity
14 | CC(C)(C)OC(=O)N[C@@H](Cc1ccccc1)[C@@H](O)[C@@H](NCc1ccc(CNC(=O)CCc2nc3ccccc3[nH]2)cc1)C(=O)N[C@H]1c2ccccc2C[C@H]1O | 41 | 4400 | – | – | – | – | –
15 | COc1ccc(CN[C@@H](C(=O)NC2c3ccccc3C[C@H]2O)[C@H](O)[C@H](Cc2ccccc2)NC(=O)[C@@H](NC(=O)CSc2nncn2C)C(C)(C)C)cc1 (stereo partly specified) | 5.8 | 190 | 260 (≈ 193 µg/mL) | 1.6 | 700 | – | –
16 | CC(C)(C)OC(=O)N[C@@H](Cc1ccccc1)[C@@H](O)[C@@H](NCc1ccc(CNC(=O)Nc2ccccc2)cc1)C(=O)N[C@@H]1c2ccccc2C[C@H]1O | 33 | – | – | – | – | – | No activity
17 | COc1ccc(CN[C@@H](C(=O)N[C@@H]2c3ccccc3C[C@H]2O)[C@H](O)[C@H](Cc2ccccc2)NC(=O)OC(C)(C)C)cc1 | 65 | – | – | – | – | – | No activity
18 | COc1ccc(CN[C@@H](C(=O)N[C@H]2c3ccccc3C[C@H]2O)[C@H](O)[C@H](Cc2ccccc2)NC(=O)[C@@H](NC(=O)OCc2ccccc2)C(C)(C)C)cc1 | 9.5 | 254 | < 1 | 82.5 | 16500 | – | –
19 | COc1ccc(CN[C@@H](C(=O)NC2c3ccccc3C[C@H]2O)[C@H](O)[C@H](Cc2ccccc2)NC(=O)[C@@H](NC(=O)CSc2nnc(C)s2)C(C)(C)C)cc1 (stereo partly specified) | 8 | 178 | 39 (≈ 29.7 µg/mL) | 60.3 | 20000 | – | –
20 | CC(C)(C)OC(=O)N[C@@H](Cc1ccccc1)[C@@H](O)[C@@H](NCc1ccc(OCCO)cc1)C(=O)N[C@@H]1c2ccccc2C[C@H]1O | 80 | 4000 | – | – | – | – | –
21 | CC(C)(C)OC(=O)N[C@@H](Cc1ccccc1)[C@@H](O)[C@@H](NCc1ccc(CNC(=O)CCc2nc3ccccc3[nH]2)cc1)C(=O)NCc1ccccc1 | – | – | – | – | – | No activity | –
22 | COc1ccc(CN[C@@H](C(=O)NC2c3ccccc3C[C@H]2O)[C@H](O)[C@H](Cc2ccccc2)NC(=O)[C@@H](NC(=O)CCc2ccccc2O)C(C)(C)C)cc1 (stereo partly specified) | 13 | 160 | – | 11.8 | 1800 | – | –
23 | CCC(C)C(NC(=O)OCc1ccccc1)C(=O)N[C@@H](Cc1ccccc1)[C@@H](O)[C@@H](NCc1ccc(OC)cc1)C(=O)N[C@@H]1c2ccccc2CC1O (stereo partly specified) | 8.2 | 1100 | – | – | – | – | –
24 | COc1ccc(CN[C@@H](C(=O)N[C@@H]2c3ccccc3C[C@H]2O)[C@H](O)[C@H](Cc2ccccc2)NC(=O)C(CC(N)=O)NC(=O)OCc2ccccc2)cc1 (stereo partly specified) | 15 | 1400 | – | – | – | – | –
25 | COc1ccc(CN[C@@H](C(=O)N[C@@H]2c3ccccc3C[C@H]2O)[C@H](O)[C@H](Cc2ccccc2)NC(=O)[C@@H](NC(=O)OC(C)(C)C)C(C)(C)C)cc1 | 210 | – | – | – | – | No activity | –
26 | CC(C)(C)OC(=O)N[C@@H](Cc1ccccc1)[C@@H](O)[C@@H](NCc1ccc(CNC(=O)OCc2ccccc2)cc1)C(=O)N[C@H]1c2ccccc2C[C@H]1O | – | – | – | – | – | – | No activity
27 | COc1ccc(CN[C@@H](C(=O)N[C@@H]2c3ccccc3C[C@H]2O)[C@H](O)[C@H](Cc2ccccc2)NC(=O)C(CC(=O)O)NC(=O)OCc2ccccc2)cc1 (stereo partly specified) | 22 | – | – | – | – | No activity | –
28 | COc1ccc(CN[C@@H](C(=O)NC2c3ccccc3C[C@H]2O)[C@H](O)[C@H](Cc2ccccc2)NC(=O)[C@@H](NC(=O)CCc2ccc(OC)c(O)c2)C(C)(C)C)cc1 (stereo partly specified) | 7.7 | 88 | – | 0.2 | 250 | – | –
29 | CC(=O)NCc1ccc(CN[C@@H](C(=O)N[C@H]2c3ccccc3C[C@H]2O)[C@H](O)[C@H](Cc2ccccc2)NC(=O)OC(C)(C)C)cc1 | 70 | 2600 | – | – | – | – | –
